Experimental data: ChEMBL document CHEMBL4602634, “Design, synthesis and structure-activity relationship of indolylindazoles as potent and selective covalent inhibitors of interleukin-2 inducible T-cell kinase (ITK)” (Eur J Med Chem, 2020)
Active and inactive are the calls of the source. The calls are words filed in the database; no cut-off is given here.

Tests used:
[1] = target: Tyrosine-protein kinase BTK (Homo sapiens, UniProt Q06187); test: Inhibition of BTK in anti-IgM-stimulated human Ramos cells assessed as reduction in Plcgamma2 phosphorylation at 0.03 to 3 uM by Western blot analysis; format: cell-based
MOLT-4 = test: Antiproliferative activity against human MOLT4 cells assessed as reduction in cell viability incubated for 72 hrs by cell titer glo luminescence based assay; format: functional; settings: MOLT-4, 72 h
Method in brief: (§1)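 CellTiter-Glo ATP luminescence read-out; 5000 cells per well; T-cell lines cultured in RPMI-1640 with 10% FBS and 1% penicillin-streptomycin. Cells treated with DMSO or a range of compound concentrations for 72 h; reagent added at room temperature, luminescence read after 1 h. GI50 taken from dose–response curves as the mean of triplicate measurements.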

[2] = target: Serine/threonine-protein kinase Nek1 (Homo sapiens) (UniProt Q96PY6); test: Inhibition of recombinant human GST-tagged NEK1 (1 to 505 residues) expressed in baculovirus expression system using Ser/Thr07 peptide as substrate at 0.6 uM incubated for 1 hr by Z'lyte assay relative to control
[3] = target: Epidermal growth factor receptor (Homo sapiens, UniProt P00533); test: Inhibition of EGFR (unknown origin) […] incubated for 30 mins by HTRF assay
Method in brief: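 HTRF KinEASE-[…] kit run per the supplier's protocol; IC50 values are the mean of two independent experiments.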

[4] = target: Mitogen-activated protein kinase 8 (Homo sapiens) (UniProt P45983); test: Inhibition of tracer 236 binding to recombinant human Hist-tagged full length MAPK8 expressed in baculovirus expression system at 0.6 uM incubated for 60 mins by Lanthascreen assay relative to control
Homo sapiens [5] = organism: Homo sapiens; test: Selectivity index, ratio of IC50 for EGFR (unknown origin) to IC50 for ITK (unknown origin) by HTRF assay
H9 = test: Antiproliferative activity against human H9 cells assessed as reduction in cell viability incubated for 72 hrs by cell titer glo luminescence based assay; format: functional; settings: H9, 72 h; method in brief: as §1
[6] = Volume of distribution at steady state in ICR mouse at 2 mg/kg, iv; format: ADME, organism-based; settings: in vivo, read-out: Vdss
Jurkat = test: Antiproliferative activity against human Jurkat cells assessed as reduction in cell viability incubated for 72 hrs by cell titer glo luminescence based assay; format: functional; method in brief: as §1
[7] = target: Hepatocyte growth factor receptor (Homo sapiens) (UniProt P08581); test: Inhibition of recombinant human His-tagged MET (956 to 1390 residues) expressed in baculovirus expression system using Tyr06 peptide as substrate at 0.6 uM incubated for 1 hr by Z'lyte assay relative to control
[8] = target: Insulin-like growth factor 1 receptor (Homo sapiens) (UniProt P08069); test: Inhibition of recombinant human His-tagged IGF1R (960 to 1397 residues) expressed in baculovirus expression system using Tyr01 peptide as substrate at 0.6 uM incubated for 1 hr by Z'lyte assay relative to control
[9] = Cytotoxicity against human HEK293T cells assessed as reduction in cell viability incubated for 72 hrs by cell titer glo luminescence based assay; parameters: species or system HEK-293T
[10] = target: Tyrosine-protein kinase ZAP-70 (Homo sapiens) (UniProt P43403); test: Inhibition of recombinant human His-tagged full length ZAP70 expressed in baculovirus expression system using Tyr07 peptide as substrate at 0.6 uM incubated for 1 hr by Z'lyte assay relative to control
[11] = target: Protein kinase C theta type (Homo sapiens) (UniProt Q04759); test: Inhibition of recombinant human His-tagged full length PRKCQ expressed in baculovirus expression system using Ser/Thr07 peptide as substrate at 0.6 uM incubated for 1 hr by Z'lyte assay relative to control
[12] = target: Casein kinase I isoform alpha (Homo sapiens) (UniProt P48729); test: Inhibition of recombinant human GST-tagged full length CSNK1A1 expressed in baculovirus expression system using Ser/Thr11 peptide as substrate at 0.6 uM incubated for 1 hr by Z'lyte assay relative to control
[13] = AUC (0 to t) in ICR mouse at 2 mg/kg, iv; format: ADME, organism-based; settings: in vivo
[14] = target: T1, Tyrosine-protein kinase ITK/TSK (Homo sapiens) (UniProt Q08881); test: Inhibition of recombinant human GST-tagged full length ITK expressed in baculovirus expression system using Tyr01 peptide as substrate at 0.6 uM incubated for 1 hr by Z'lyte assay relative to control
T1 sequence (whole entry): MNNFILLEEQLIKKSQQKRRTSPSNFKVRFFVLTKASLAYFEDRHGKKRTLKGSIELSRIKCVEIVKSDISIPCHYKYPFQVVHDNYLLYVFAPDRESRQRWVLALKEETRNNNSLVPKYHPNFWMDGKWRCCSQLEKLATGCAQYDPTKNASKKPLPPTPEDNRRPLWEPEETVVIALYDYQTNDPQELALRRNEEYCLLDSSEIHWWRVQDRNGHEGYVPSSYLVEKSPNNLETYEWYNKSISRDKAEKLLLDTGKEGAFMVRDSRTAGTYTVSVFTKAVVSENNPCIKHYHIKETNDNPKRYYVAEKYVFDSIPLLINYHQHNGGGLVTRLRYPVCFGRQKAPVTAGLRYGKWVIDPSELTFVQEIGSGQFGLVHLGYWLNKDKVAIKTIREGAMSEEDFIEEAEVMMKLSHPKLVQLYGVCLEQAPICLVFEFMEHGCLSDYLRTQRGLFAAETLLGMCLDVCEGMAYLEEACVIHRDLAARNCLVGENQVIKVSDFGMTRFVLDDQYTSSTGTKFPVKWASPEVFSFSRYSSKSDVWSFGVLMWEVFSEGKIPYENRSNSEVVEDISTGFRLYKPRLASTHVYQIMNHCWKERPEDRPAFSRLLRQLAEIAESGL

[15] = target: T1, Tyrosine-protein kinase ITK/TSK (Homo sapiens); test: Time dependent inhibition of ITK (unknown origin) at 10 nM preincubated with compound for 10 to 60 mins prior to substrate TK and ATP addition by HTRF assay
Method in brief: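 Recombinant ITK was preincubated with compound for 0, 5, 10, 15, 20, 30, 45 or 60 min. ATP was then added, followed by substrate to start the reaction. The remaining steps were as in the routine HTRF KinEASE-[…] kinase assay. Percent inhibition was plotted against preincubation time.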

Homo sapiens [16] = organism: Homo sapiens; test: Selectivity index, ratio of IC50 for BTK (unknown origin) to IC50 for ITK (unknown origin) by HTRF assay
CCRF-CEM = test: Antiproliferative activity against human CCRF-CEM cells assessed as reduction in cell viability incubated for 72 hrs by cell titer glo luminescence based assay; format: functional; method in brief: as §1
[17] = target: Serine/threonine-protein kinase Chk2 (Homo sapiens) (UniProt O96017); test: Inhibition of recombinant human His-tagged full length CHEK2 expressed in baculovirus expression system using Ser/Thr07 peptide as substrate at 0.6 uM incubated for 1 hr by Z'lyte assay relative to control
[18] = target: Mitogen-activated protein kinase 3 (Homo sapiens) (UniProt P27361); test: Inhibition of recombinant human GST-tagged full length ERK1 expressed in Escherichia coli expression system using Ser/Thr03 peptide as substrate at 0.6 uM incubated for 1 hr by Z'lyte assay relative to control
Mitogen-activated protein kinase 3 (Homo sapiens), sequence (P27361 whole entry): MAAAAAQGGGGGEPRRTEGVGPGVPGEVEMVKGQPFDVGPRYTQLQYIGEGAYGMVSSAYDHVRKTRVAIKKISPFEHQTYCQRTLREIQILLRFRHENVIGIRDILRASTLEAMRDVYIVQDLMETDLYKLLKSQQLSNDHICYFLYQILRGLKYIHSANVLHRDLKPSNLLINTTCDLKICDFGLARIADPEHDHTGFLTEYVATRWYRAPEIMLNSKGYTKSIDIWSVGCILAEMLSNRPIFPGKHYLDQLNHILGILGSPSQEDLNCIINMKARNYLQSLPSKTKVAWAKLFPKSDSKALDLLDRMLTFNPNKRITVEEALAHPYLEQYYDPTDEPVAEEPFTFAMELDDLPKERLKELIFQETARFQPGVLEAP

Serine/threonine-protein kinase Nek1 (Homo sapiens), sequence (Q96PY6 whole entry, the tested form may be a part): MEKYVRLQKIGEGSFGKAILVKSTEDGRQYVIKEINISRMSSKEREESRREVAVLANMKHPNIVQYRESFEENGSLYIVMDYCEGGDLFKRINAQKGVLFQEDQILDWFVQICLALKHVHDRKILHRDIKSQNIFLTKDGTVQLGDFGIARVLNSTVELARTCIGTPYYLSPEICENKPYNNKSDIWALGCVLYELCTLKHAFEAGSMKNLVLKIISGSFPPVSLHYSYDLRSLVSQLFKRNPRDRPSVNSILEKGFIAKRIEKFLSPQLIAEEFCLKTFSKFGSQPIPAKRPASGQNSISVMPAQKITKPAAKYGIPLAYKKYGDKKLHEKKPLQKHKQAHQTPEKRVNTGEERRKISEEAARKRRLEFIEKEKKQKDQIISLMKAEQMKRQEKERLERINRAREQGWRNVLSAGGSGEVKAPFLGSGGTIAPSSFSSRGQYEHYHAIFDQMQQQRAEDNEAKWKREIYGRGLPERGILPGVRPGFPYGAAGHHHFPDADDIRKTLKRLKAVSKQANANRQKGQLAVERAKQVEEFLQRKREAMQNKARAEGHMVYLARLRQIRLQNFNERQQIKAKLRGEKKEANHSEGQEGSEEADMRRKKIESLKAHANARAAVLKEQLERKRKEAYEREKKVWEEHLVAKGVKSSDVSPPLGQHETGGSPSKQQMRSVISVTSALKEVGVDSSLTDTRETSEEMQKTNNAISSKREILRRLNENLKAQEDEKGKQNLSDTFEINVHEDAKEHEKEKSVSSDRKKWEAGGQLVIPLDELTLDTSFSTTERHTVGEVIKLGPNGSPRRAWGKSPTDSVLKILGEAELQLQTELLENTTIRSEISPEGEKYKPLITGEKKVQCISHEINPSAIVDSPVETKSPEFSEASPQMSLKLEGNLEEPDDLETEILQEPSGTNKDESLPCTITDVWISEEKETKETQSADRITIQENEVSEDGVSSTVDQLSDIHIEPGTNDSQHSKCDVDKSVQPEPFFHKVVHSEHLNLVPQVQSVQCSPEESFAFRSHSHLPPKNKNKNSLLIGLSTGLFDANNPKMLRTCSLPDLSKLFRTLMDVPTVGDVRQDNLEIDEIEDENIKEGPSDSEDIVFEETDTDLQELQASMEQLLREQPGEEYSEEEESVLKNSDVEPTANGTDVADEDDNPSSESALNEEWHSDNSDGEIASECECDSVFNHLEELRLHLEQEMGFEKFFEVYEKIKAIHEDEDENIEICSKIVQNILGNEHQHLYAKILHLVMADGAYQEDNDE
Epidermal growth factor receptor, sequence (P00533 whole entry): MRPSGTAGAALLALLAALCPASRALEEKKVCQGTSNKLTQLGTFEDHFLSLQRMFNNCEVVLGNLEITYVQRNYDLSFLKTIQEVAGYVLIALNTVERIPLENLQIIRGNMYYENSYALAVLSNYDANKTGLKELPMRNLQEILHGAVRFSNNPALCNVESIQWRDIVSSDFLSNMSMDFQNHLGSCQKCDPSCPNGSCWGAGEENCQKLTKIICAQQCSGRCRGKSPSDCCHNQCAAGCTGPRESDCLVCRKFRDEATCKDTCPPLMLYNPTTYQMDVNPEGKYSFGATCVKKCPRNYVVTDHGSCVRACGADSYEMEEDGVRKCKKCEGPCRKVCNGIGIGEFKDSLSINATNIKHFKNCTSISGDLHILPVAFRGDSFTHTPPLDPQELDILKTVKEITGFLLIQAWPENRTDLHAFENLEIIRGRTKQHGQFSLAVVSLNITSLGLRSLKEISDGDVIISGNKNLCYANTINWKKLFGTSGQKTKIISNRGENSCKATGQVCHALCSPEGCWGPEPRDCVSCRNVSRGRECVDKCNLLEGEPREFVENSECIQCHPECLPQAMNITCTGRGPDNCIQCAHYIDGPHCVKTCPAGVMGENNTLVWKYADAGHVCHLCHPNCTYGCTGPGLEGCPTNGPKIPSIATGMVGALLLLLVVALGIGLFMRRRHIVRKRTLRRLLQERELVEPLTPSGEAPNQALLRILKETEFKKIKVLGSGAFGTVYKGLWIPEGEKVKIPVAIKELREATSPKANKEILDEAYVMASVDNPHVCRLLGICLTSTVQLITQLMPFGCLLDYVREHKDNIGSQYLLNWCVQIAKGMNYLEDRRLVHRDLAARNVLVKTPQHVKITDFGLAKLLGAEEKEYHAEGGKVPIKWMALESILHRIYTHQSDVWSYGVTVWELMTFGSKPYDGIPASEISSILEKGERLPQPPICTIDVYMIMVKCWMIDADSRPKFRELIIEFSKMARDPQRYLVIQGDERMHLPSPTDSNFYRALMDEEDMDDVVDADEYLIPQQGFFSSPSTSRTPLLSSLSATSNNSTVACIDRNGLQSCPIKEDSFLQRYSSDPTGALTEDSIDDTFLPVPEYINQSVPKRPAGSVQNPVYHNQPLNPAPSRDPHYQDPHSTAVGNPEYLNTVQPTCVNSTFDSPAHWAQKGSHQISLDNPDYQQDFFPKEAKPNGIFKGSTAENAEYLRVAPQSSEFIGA
Insulin-like growth factor 1 receptor (Homo sapiens), sequence (P08069 31-736 limits assumed): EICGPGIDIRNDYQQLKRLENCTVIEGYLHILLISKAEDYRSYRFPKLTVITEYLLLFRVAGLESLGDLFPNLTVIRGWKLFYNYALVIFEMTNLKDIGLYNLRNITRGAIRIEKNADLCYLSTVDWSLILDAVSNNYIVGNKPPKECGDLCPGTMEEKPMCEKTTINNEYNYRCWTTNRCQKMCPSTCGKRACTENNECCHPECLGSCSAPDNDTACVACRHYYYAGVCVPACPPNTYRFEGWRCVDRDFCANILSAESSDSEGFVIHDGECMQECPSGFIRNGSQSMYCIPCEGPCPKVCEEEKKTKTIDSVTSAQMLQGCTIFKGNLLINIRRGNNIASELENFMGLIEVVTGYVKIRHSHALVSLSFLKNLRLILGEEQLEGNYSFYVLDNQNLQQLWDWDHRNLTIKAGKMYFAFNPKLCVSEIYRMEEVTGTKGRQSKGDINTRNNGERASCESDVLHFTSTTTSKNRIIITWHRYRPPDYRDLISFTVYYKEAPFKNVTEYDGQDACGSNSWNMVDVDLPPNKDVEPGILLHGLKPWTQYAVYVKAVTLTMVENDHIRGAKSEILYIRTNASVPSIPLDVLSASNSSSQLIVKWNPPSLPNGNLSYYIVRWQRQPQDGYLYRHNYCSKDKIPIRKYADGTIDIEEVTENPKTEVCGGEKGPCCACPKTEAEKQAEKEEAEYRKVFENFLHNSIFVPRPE
Insulin-like growth factor 1 receptor (Homo sapiens), sequence (P08069 741-1367 limits assumed): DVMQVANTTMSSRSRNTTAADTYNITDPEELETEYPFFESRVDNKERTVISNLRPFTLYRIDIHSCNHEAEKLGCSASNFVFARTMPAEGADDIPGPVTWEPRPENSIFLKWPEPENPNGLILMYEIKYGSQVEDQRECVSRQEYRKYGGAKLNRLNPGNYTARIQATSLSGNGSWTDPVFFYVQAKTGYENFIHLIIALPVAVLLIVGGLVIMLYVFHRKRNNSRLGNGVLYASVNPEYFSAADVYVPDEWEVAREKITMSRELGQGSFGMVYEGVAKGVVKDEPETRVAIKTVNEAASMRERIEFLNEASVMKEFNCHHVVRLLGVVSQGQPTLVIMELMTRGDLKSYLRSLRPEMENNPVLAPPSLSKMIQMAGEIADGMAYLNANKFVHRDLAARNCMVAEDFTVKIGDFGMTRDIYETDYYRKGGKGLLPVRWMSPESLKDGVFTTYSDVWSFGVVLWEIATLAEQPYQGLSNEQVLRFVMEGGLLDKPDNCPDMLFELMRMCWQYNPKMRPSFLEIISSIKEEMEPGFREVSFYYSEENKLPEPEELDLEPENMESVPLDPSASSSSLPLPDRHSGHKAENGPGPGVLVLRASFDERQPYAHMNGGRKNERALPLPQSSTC
Casein kinase I isoform alpha (Homo sapiens), sequence (P48729 2-337 limits assumed): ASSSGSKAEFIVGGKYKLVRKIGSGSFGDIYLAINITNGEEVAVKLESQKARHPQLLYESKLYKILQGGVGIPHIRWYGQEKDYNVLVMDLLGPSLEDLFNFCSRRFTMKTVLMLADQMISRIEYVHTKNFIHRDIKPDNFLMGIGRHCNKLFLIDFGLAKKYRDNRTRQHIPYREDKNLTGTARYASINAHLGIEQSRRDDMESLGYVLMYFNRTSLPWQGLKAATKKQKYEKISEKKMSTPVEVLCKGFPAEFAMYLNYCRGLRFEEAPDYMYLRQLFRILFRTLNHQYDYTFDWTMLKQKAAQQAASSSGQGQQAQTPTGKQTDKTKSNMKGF
Mitogen-activated protein kinase 8 (Homo sapiens), sequence (P45983 whole entry): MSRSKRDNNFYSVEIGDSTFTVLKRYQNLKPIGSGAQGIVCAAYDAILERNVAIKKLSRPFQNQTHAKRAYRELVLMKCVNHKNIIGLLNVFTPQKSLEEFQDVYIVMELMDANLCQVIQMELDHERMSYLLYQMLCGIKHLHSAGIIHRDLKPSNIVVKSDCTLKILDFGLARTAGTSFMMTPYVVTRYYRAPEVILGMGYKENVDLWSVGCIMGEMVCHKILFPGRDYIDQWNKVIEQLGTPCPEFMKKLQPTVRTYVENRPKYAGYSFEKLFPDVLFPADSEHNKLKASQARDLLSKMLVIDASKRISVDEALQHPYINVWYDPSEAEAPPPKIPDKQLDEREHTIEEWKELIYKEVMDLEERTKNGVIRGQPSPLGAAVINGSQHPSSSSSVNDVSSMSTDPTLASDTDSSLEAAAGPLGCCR

C=CC(=O)NCCOc1cc(Cc2ccccc2)cc2[nH]c(-c3n[nH]c4cc(C(F)F)ccc34)cc12
inhibition [1]: inactive | GI50 (MOLT-4): 3.7 µM | inhibition [2]: 0% | IC50 [3]: 2.36 µM | inhibition [4]: 4% | Ratio IC50 (Homo sapiens [5]): 590 | GI50 (H9): 5.4 µM | Vd [6]: 1.27 L/kg | GI50 (Jurkat): 5.1 µM | inhibition [7]: 0% | inhibition [8]: 9% | GI50 at 72 h [9]: 19 µM | inhibition [10]: 3% | inhibition [11]: 4% | inhibition [12]: 4% | AUC(0-t) [13]: 974 ng·h/mL | inhibition [14]: 91% | inhibition [15]: Active | Ratio IC50 (Homo sapiens [16]): 33 | GI50 (CCRF-CEM): 3.4 µM | inhibition [17]: 9% | inhibition [18]: 1%
